This passage reports Activity results from ChEMBL document CHEMBL1145286, “Dual angiotensin II and endothelin A receptor antagonists: synthesis of 2'-substituted N-3-isoxazolyl biphenylsulfonamides with improved potency and pharmacokinetics” (2005).

Format in all cases: functional
Assay [1] addresses T1, Endothelin-1 receptor (Rattus norvegicus) (UniProt P26684).
T1 sequence (whole entry): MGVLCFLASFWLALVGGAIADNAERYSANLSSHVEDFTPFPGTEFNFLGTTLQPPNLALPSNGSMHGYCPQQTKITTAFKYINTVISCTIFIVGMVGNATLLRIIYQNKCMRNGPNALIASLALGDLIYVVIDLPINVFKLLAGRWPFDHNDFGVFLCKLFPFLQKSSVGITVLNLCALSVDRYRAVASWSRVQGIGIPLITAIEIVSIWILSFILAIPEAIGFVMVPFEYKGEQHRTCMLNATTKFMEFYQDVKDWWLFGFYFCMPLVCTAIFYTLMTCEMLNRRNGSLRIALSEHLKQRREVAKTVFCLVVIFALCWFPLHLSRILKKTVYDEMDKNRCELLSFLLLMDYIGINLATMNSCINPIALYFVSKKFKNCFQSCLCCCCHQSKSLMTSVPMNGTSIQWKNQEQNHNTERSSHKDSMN
The assay can be described thus: Endothelin pressor effect in rats after oral dose of 30 uM/kg. The procedure, abridged: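 Conscious normotensive rats; big endothelin-1 (1.0 nmol/kg iv) challenge after vehicle gave the control pressor response. Drug at 30 μmol/kg given po (or iv), then bET-1 re-challenge at various times after dosing. 6–8 rats per group.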

Assay [2] has as its target Angiotensin II receptor (AT-1) type-1 (Rattus norvegicus) (UniProt P29089+P25095). The assay can be described thus: Angiotensin II pressor effect in rats after oral dose of 30 uM/kg. The procedure, abridged: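 Conscious rats given vehicle by gavage, then an iv bolus Ang II challenge as control pressor response; drug at 30 μmol/kg by oral gavage, Ang II re-challenge at intervals up to 240 min. 6–8 rats per dose. […]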

For the next assay, the system named is Caco-2. The assay can be described thus: Permeability in Caco-2 cell monolayer.

The source made the active and inactive calls. The rule behind the calls is not given here.

For the compound `Cc1noc(NS(=O)(=O)c2ccccc2-c2ccc(-c3ncco3)cc2)c1C`, the Activity in assay [1] worked out at 9700 AUC units. In assay [2], the result was inactive.

`CCCCC1=NC2(CCCC2)C(=O)N1Cc1ccc(-c2ccccc2S(=O)(=O)Nc2onc(C)c2C)c(CN2CCC(C)(C)C2=O)c1` [BMS-248360]: the Activity is 7900 AUC units in assay [1], 5800 AUC units in assay [2] and 30 nm/s with Caco-2.

For the compound `CCCCC1=NC2(CCCC2)C(=O)N1Cc1ccc(-c2ccccc2S(=O)(=O)Nc2onc(C)c2C)c(CCC)c1`, the Activity amounted to 8600 AUC units in assay [1], 15900 AUC units in assay [2] and 240 nm/s in the assay on Caco-2.

As to `CCCCC1=NC2(CCCC2)C(=O)N1Cc1ccc(-c2ccccc2-c2nnn[nH]2)cc1` [IRBESARTAN], in assay [1], the outcome was inactive. Moreover, the Activity amounted to 13500 AUC units in assay [2] and 100 nm/s with Caco-2.

Regarding `CCCCC1=NC2(CCCC2)C(=O)N1Cc1ccc(-c2ccccc2S(=O)(=O)Nc2noc(C)c2C)c(COCC)c1`, the Activity in assay [1] is 15800 AUC units; in assay [2], 18600 AUC units.

Regarding `CCCCC1=NC2(CCCC2)C(=O)N1Cc1ccc(-c2ccccc2S(=O)(=O)Nc2onc(C)c2C)c(COCC)c1`, the Activity worked out at 3900 AUC units in assay [1], 13900 AUC units in assay [2] and 170 nm/s with Caco-2.

On to `CCCCC1=NC2(CCCC2)C(=O)N1Cc1ccc(-c2ccccc2S(=O)(=O)Nc2noc(C)c2C)c(CCC)c1`, for which the figures for the Activity in assay [1] and in assay [2] were 13000 AUC units and 16300 AUC units, respectively.
